These results are taken from article PMC5966020 (Journal of medicinal chemistry, 2018).

Read-outs that look alike come from different tables or passages of the source.

The target of data set [1] is T1, rat brain MAGL (Rattus norvegicus, UniProt Q8R431).
T1 sequence (Q8R431 1-303): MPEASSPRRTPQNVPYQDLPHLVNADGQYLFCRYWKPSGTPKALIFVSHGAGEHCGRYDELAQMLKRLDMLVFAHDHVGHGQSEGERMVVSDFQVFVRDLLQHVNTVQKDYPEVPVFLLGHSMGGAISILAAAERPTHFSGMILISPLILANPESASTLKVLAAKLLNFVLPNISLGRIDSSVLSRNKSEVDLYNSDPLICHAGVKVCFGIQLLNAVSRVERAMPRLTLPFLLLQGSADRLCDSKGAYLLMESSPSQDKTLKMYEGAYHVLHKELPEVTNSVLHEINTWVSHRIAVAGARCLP
The following applies: read-out: IC50, inhibition of [3H]2-OG hydrolysis, cited from earlier work.

Data set [2] addresses T1, rat brain MAGL. Put plainly: [3H]2-OG hydrolysis assay. It counts as biochemical. The following applies: for pIC50 in [3H]2-OG assay: positive control; for IC50: IC50, inhibition of [3H]2-OG hydrolysis, 0.5 μM [3H]2-OG. A digest of the protocol:
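Rat brain preparation, test compound and buffer (10 mM Tris-HCl, 1 mM EDTA, pH 7.4) were preincubated 0–60 min. [3H]2-OG diluted with unlabelled 2-OG was then added to 0.5 μM final, with 0.125% w/v fatty acid-free BSA. Kinetics: no preincubation, 2 min incubation. Reversibility: 60 min preincubation, then 20-fold dilution. JZL184 was the positive control. Means of 3–4 runs.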

The nature of data set [3]: LogP by shake flask method. The following applies: n-octanol/water. It is filed as physicochemical. A digest of the protocol:
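n-Octanol/water liquid-liquid partition ('shake flask'), following the OECD 107 guideline. Compound quantified in each phase by LC-MS; n = 3.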

The target of another data set is T2, FAAH (Rattus norvegicus, UniProt P97612).
T2 sequence (P97612 1-579): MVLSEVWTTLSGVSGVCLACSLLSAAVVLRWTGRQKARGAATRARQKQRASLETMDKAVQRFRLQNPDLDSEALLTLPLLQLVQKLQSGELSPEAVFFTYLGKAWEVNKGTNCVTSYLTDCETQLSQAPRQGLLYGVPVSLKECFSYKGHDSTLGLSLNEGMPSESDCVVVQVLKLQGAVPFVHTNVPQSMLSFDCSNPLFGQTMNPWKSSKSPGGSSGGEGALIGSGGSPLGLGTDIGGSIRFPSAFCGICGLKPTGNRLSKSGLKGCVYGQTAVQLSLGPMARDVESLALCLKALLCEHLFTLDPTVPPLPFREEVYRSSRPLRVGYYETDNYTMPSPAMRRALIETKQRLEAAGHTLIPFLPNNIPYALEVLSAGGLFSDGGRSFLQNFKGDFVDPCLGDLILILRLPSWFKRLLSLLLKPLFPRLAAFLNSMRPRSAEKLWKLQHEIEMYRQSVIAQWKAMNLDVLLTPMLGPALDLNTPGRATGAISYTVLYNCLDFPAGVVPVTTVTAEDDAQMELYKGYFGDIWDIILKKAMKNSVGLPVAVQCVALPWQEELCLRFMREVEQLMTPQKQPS
The experiment in a line: [3H]AEA hydrolysis assay. It counts as biochemical.

Another data set deals with CB1 (Homo sapiens, UniProt P21554). The experiment in a line: CB1 receptor agonist and antagonist assays. It counts as cell-based. The following applies: up to 30 μM concentration. An outline of the steps:
(§1)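 Run by the NIMH Psychoactive Drug Screening Program to its published protocols, in agonist and antagonist formats. CP55940 was the agonist control at both receptors. Rimonabant was the CB1 antagonist control and SR144528 the CB2 antagonist control. Dose-response curves were generated, averaged over 3–5 runs.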

In another data set the target is CB2 (Homo sapiens, UniProt P34972). Put plainly: CB2 receptor agonist and antagonist assays. It counts as cell-based. The following applies: up to 30 μM concentration. An outline of the steps:
as §1

Data set [4] addresses T3, human recombinant MAGL (hMAGL) (Homo sapiens, UniProt Q99685).
T3 sequence (Q99685 1-303): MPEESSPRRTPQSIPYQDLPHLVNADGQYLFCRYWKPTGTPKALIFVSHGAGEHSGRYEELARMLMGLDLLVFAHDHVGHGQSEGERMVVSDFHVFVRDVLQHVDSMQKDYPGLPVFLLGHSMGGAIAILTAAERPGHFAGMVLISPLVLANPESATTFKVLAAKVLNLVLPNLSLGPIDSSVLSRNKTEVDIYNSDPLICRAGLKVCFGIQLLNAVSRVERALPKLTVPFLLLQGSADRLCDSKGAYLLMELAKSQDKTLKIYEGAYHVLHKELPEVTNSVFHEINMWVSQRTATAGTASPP
Put plainly: human recombinant MAGL inhibition enzyme assay. It counts as biochemical. A digest of the protocol: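 Commercial MAGL inhibitor screening kit with human recombinant enzyme, run per the manufacturer's instructions. JZL195 was the positive control. IC50 from dose-response curve fitting, averaged over 3–5 runs.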

In the next data set the target is T4, ABHD12 (Mus musculus, UniProt Q99LR1).
T4 sequence (Q99LR1 1-398): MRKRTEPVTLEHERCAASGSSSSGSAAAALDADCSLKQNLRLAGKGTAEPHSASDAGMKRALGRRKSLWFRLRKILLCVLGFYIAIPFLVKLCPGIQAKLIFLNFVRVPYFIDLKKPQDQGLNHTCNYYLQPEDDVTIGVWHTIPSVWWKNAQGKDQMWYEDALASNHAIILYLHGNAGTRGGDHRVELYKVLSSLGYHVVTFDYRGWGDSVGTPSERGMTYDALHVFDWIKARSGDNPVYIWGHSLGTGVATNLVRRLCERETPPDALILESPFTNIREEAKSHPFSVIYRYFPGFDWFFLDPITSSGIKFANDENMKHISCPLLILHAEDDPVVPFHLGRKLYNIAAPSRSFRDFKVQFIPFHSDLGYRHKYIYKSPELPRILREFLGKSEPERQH
The experiment in a line: activity based protein profiling. The following applies: up to 10 μM concentration. It counts as biochemical. A digest of the protocol:
(§2)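 Mouse brain membrane proteome (1 mg/mL) preincubated with DMSO or test compound (1 and 10 μM) for 30 min at 37 °C. FP-rhodamine (1 μM final) was then added for 1–180 min at room temperature. Samples were separated by SDS-PAGE and read by in-gel fluorescence. Band intensity is given relative to DMSO (100%). MJN110 was the positive control; 3 runs.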

A further data set has as its target T5, ABHD6 (Mus musculus, UniProt Q8R2Y0).
T5 sequence (Q8R2Y0 1-336): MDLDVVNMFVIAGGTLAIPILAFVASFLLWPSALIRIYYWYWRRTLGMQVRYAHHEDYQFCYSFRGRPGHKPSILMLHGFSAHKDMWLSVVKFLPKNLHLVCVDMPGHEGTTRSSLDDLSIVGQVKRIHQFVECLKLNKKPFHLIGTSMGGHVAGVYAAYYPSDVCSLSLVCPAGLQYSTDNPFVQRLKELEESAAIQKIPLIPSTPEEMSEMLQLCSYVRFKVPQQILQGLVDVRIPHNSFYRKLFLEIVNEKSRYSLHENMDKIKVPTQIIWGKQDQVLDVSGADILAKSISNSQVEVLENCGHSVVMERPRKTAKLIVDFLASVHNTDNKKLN
The experiment in a line: activity based protein profiling. It counts as biochemical. The following applies: up to 10 μM concentration. A digest of the protocol:
as §2

In another data set the test system is brain. Put plainly: PET brain uptake of 19. The following applies: in vivo.

Sequence of CB1 (P21554 whole entry, species assumed): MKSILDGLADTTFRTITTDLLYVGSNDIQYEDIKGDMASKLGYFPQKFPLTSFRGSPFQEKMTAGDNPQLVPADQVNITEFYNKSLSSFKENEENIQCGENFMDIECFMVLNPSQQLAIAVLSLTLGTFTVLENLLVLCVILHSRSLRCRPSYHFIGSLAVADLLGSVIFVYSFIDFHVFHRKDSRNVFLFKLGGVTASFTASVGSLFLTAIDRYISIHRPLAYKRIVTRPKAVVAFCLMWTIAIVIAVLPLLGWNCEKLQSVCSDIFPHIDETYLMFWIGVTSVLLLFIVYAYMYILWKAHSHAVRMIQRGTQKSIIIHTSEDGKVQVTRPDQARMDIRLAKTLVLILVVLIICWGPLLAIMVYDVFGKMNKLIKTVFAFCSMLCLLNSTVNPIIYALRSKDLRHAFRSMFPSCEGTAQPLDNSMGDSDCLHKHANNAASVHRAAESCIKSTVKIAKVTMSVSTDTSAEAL
Sequence of CB2 (P34972 whole entry, species assumed): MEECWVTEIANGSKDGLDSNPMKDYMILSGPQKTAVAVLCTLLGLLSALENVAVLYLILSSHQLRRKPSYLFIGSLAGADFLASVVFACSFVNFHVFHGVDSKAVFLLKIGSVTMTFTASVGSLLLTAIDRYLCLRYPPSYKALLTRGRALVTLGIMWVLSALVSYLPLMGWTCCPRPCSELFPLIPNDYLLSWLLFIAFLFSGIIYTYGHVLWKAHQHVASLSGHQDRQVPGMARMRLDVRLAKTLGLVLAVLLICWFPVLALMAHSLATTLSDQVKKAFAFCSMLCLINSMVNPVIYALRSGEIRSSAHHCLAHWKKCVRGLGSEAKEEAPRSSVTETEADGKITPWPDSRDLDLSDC

As to `O=C(Oc1ccc([N+](=O)[O-])cc1)N1CCC(C(O)(c2ccc3c(c2)OCO3)c2ccc3c(c2)OCO3)CC1` [JZL184], the IC50 on rat brain MAGL [1] (preincubation 0 min) is 350 nM; on rat brain MAGL [1] (preincubation 30 min) it was 12 nM; on rat brain MAGL [1] (preincubation 60 min) it was 5.8 nM. Also, the “pIC50 in [3H]2-OG assay” value was 8.24±0.02 at rat brain MAGL [2] (60 min preincubation) and 6.46±0.04 at rat brain MAGL [2] (without preincubation).

Regarding `O=C(OC(C(F)(F)F)C(F)(F)F)N1CC(c2nc(-c3cccc(F)c3)no2)C1` [Compound 9, 1,1,1,3,3,3-hexafluoropropan-2-yl 3-(3-(3-fluorophenyl)-1,2,4-oxadiazol-5-yl)azetidine-1-carboxylate], the logP in data set [3] amounted to 1.42 ± 0.11.

In data set [3], `COc1cccc(-c2noc(C3CN(C(=O)OC(C(F)(F)F)C(F)(F)F)C3)n2)c1` [Compound 11, 1,1,1,3,3,3-hexafluoropropan-2-yl 3-(3-(3-methoxyphenyl)-1,2,4-oxadiazol-5-yl)azetidine-1-carboxylate] returned a logP of 1.17 ± 0.14.

Turning to `COc1ccc(-c2noc(C3CN(C(=O)OC(C(F)(F)F)C(F)(F)F)C3)n2)cc1` [Compound 10, 1,1,1,3,3,3-hexafluoropropan-2-yl 3-(3-(4-methoxyphenyl)-1,2,4-oxadiazol-5-yl)azetidine-1-carboxylate], the “selectivity towards MAGL over FAAH” value at FAAH is given as 30–50 fold. Besides, the “interaction with CB1” value at CB1 is listed as “No significant interactions”. Moreover, on CB2, the “interaction with CB2” value is listed as “No significant interactions”. For the same molecule, the IC50 in data set [4] was found to be 12.7 nM; at rat brain MAGL [2] (60 min of pre-incubation), 0.68 nM; against rat brain MAGL [2] (without pre-incubation), 3.9 nM. The same molecule showed a Ki on rat brain MAGL [2] of 1.03 nM. Also, on rat brain MAGL [2] (0.2, 0.6 and 1 nM inhibitor), the time-dependency of inhibition entry is recorded as “time-dependent inhibition”. In addition, the binding mechanism entry on rat brain MAGL [2] (dilution experiments and ABPP time course) is “irreversible binding mechanism”. Moreover, the “interaction with ABHD12” value on ABHD12 is recorded as “No significant interactions”. The molecule further showed a logP in data set [3] of 1.23 ± 0.1. In addition, the “interaction with ABHD6” value on ABHD6 is “No significant interactions”.

Turning to `O=C(Oc1ccc([N+](=O)[O-])cc1)N1CCN(Cc2cccc(Oc3ccccc3)c2)CC1` [JZL195, reference compound], the “block of human recombinant MAGL hydrolysis” value in data set [4] (4.4 μM, positive control) is reported as “completely blocked”.

Take `O=C(OC(C(F)(F)F)C(F)(F)F)N1CC(c2nc(-c3ccc(F)cc3)no2)C1` [Compound 8, 1,1,1,3,3,3-hexafluoropropan-2-yl 3-(3-(4-fluorophenyl)-1,2,4-oxadiazol-5-yl)azetidine-1-carboxylate]: the IC50 in data set [4] was determined as 13.4 nM. Moreover, in data set [3], the logP came to 1.45 ± 0.01.

Turning to `O=C(OC(C(F)(F)F)C(F)(F)F)N1CC(c2nc(-c3ccc(F)cc3)no2)C1` [Compound 19, ^11C-carbonyl labeled 1,1,1,3,3,3-hexafluoropropan-2-yl 3-(3-(4-fluorophenyl)-1,2,4-oxadiazol-5-yl)azetidine-1-carboxylate], in the data set with brain, the “peak SUV in brain” value is recorded as “ca. 1.4 SUV”.

By IC50 is commonly meant the point on the concentration scale where inhibition reaches its midpoint. The term logP denotes a log measure of how a compound divides between an organic and an aqueous phase. The Ki is a measure of affinity in units of concentration, obtained from inhibition or displacement.
